Measurements reported in ChEMBL document CHEMBL1156546, “Synthesis and positive inotropic activity of N-(4,5-dihydro-[1,2,4]triazolo[4,3-a]quinolin-7-yl)-2-(piperazin-1-yl)acetamide derivatives” (2008).
The source made the active and inactive calls. The rule behind the calls is not given here.

Tests used:
[1] = species: Oryctolagus cuniculus; assay: Inotropic effect on isolated rabbit heart assessed as increase in left atrium stroke volume; assay type: functional, Cardiac atrium; parameters: concentration or dose not given beside the values
How it was run: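 Isolated perfused rabbit left atrium, HEPES buffer pH 7.4 (mM: 118 NaCl, 4.7 KCl, 2.5 CaCl2, 1.2 MgCl2, 25 NaHCO3, 10 glucose, 10 HEPES; 0.1% BSA) pumped at 1.25 mL/min. 60 min stabilization, pacing 1.5 Hz. Single dose 3×10^-5 M (DMSO stock diluted in buffer) after control cycle; 12-min cycles, stroke volume read every 2 min. Reported as % stroke volume increase, means ± SE, ANOVA.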

[2] = species: Oryctolagus cuniculus; assay: Chronotropic effect on isolated rabbit heart assessed as change in heart beats; assay type: functional
How it was run: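 Heart rate measured in isolated rabbit hearts from the electrocardiogram in a volume conduction model. Samples at 3×10^-5 M, dissolved in DMSO and diluted in HEPES buffer. Rate recorded before (control) and after sample. Means ± SE, repeated measures compared by ANOVA, P < 0.05.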

Row | SMILES | Activity [1] | Activity [2] | Activity ([1]; Cardiac atrium)
1 | COc1ccc(CN2CCN(CC(=O)Nc3ccc4c(c3)CCc3nnc(C)n3-4)CC2)cc1 | 10.1% | 105.6 bpm | 
2 | Cc1nnc2n1-c1ccc(NC(=O)CN3CCN(Cc4ccc5c(c4)OCO5)CC3)cc1CC2 | 5.1% | 136.9 bpm | 
3 | Cc1nnc2n1-c1ccc(NC(=O)CN3CCN(C(=O)c4cccc([N+](=O)[O-])c4)CC3)cc1CC2 |  |  | inactive
4 | Cc1[nH]c(=O)c(C#N)cc1-c1ccncc1 [MILRINONE] | 4.7% |  | 
5 | Cc1nnc2n1-c1ccc(NC(=O)CN3CCN(C(=O)c4cccc(Cl)c4)CC3)cc1CC2 |  |  | inactive
6 | Cc1nnc2n1-c1ccc(NC(=O)CN3CCN(Cc4ccccc4)CC3)cc1CC2 |  |  | inactive
7 | Cc1ccc(C(=O)N2CCN(CC(=O)Nc3ccc4c(c3)CCc3nnc(Cc5ccccc5)n3-4)CC2)cc1 | 0.7% |  | 
8 | Cc1nnc2n1-c1ccc(NC(=O)CN3CCN(C(=O)c4ccccc4)CC3)cc1CC2 |  |  | inactive
9 | Cc1nnc2n1-c1ccc(NC(=O)CN3CCN(Cc4ccccc4Br)CC3)cc1CC2 |  |  | inactive
10 | COc1ccc(C(=O)N2CCN(CC(=O)Nc3ccc4c(c3)CCc3nnc(C)n3-4)CC2)cc1OC | 5.3% | 129.2 bpm | 
11 | O=C(CN1CCN(C(=O)c2cccc(Cl)c2)CC1)Nc1ccc2c(c1)CCc1nnc(Cc3ccccc3)n1-2 | 2.4% |  | 
12 | CC(=O)N1CCN(CC(=O)Nc2ccc3c(c2)CCc2nnc(C)n2-3)CC1 |  |  | inactive
13 | Cc1cccc(C(=O)N2CCN(CC(=O)Nc3ccc4c(c3)CCc3nnc(C)n3-4)CC2)c1 | 8.8% |  | 
14 | O=C(CN1CCN(Cc2ccccc2)CC1)Nc1ccc2c(c1)CCc1nnc(Cc3ccccc3)n1-2 | 13.2% | 109.3 bpm | 
15 | Cc1cccc(C(=O)N2CCN(CC(=O)Nc3ccc4c(c3)CCc3nnc(Cc5ccccc5)n3-4)CC2)c1 | 0.5% |  | 
16 | COc1cc(CN2CCN(CC(=O)Nc3ccc4c(c3)CCc3nnc(C)n3-4)CC2)ccc1OCc1ccccc1 | 9% | 111.5 bpm | 
17 | O=C(CN1CCN(C(=O)c2ccccc2)CC1)Nc1ccc2c(c1)CCc1nnc(Cc3ccccc3)n1-2 |  |  | inactive
18 | O=C(CN1CCN(Cc2ccc3c(c2)OCO3)CC1)Nc1ccc2c(c1)CCc1nnc(Cc3ccccc3)n1-2 | 5.2% | 89.2 bpm | 
19 | Cc1ccc(C(=O)N2CCN(CC(=O)Nc3ccc4c(c3)CCc3nnc(C)n3-4)CC2)cc1 | 1.3% |  | 
20 | Cc1nnc2n1-c1ccc(NC(=O)CN3CCN(C(=O)c4ccc([N+](=O)[O-])cc4)CC3)cc1CC2 |  |  | inactive
